# Experimental data: ChEMBL document CHEMBL1145243, “Synthesis and bladder smooth muscle relaxing properties of substituted 3-amino-4-aryl-(and aralkyl-)cyclobut-3-ene-1,2-diones” (Bioorg Med Chem Lett, 2005)
# Experiments:
# Assay type in all cases: functional
# Rattus norvegicus [1] = species on record: Rattus norvegicus; test: Percent of reversal of rat bladder detrusor muscle relaxation (resulting from compound treatment) by addition of glyburide
# Rattus norvegicus [2] = species on record: Rattus norvegicus; test: In vitro inhibitory concentration required to relax KCl-induced contractions in rat bladder detrusor muscle strips
# Rattus norvegicus [3] = species on record: Rattus norvegicus; test: In vitro inhibitory concentration required to relax KCl-induced contractions in rat aortic rings; details: Aorta
# Procedure, shortened: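 Rat aortic rings were contracted with KCl and then exposed to drug. The value is the drug concentration (μM) that relaxed the KCl-induced contraction by 50%, reported ± SE.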
# [4] = Rattus norvegicus, read-out: IC50
Structure (SMILES),Reversal (Rattus norvegicus [1]),IC50 (Rattus norvegicus [2]; [4]),IC50 (Rattus norvegicus [3]),IC50 (Rattus norvegicus [2])
COc1ccc(-c2c(NCCc3cccc(C(F)(F)F)c3)c(=O)c2=O)cc1,0%,> 30 µM,–,–
CC(Nc1c(Cc2ccc(C#N)cc2)c(=O)c1=O)C(C)(C)C (stereo not given),0%,> 30 µM,–,–
CCC(C)(C)/N=c1/c(-c2ccc(OC)cc2)c(O)c1=O,0%,2.5 µM,37.6 µM,–
COc1ccc(-c2c(N(C)C(C)C)c(=O)c2=O)cc1,0%,12 µM,46.2 µM,–
COc1ccc(-c2c(NCC(C)c3ccccc3)c(=O)c2=O)cc1 (stereo not given),0%,> 30 µM,–,–
CCC(C)(C)Nc1c(-c2ccc(OCCCc3ccccc3)cc2)c(=O)c1=O,–,–,–,Contracted
COc1ccc(-c2c(NC(C)c3ccccc3)c(=O)c2=O)cc1 (stereo not given),0%,27 µM,–,–
COc1ccc(Cc2c(NC(C)C(C)(C)C)c(=O)c2=O)cc1 (stereo not given),0%,> 30 µM,–,–
C[C@@H](Nc1c(Nc2ccc(C#N)cc2)c(=O)c1=O)C(C)(C)C,110%,0.37 µM,0.064 µM,–
CCc1cc(C#N)ccc1Nc1c(N[C@H](C)C(C)(C)C)c(=O)c1=O,77%,0.09 µM,0.017 µM,–
COc1ccc(C(C(C)=O)c2c(NC(C)C(C)(C)C)c(=O)c2=O)cc1 (stereo not given),0%,> 30 µM,–,–
CC(Nc1c(/C=C/c2ccc(Br)cc2)c(=O)c1=O)C(C)(C)C (stereo not given),25%,> 30 µM,–,–
CCC(C)(C)Nc1c(-c2cccnc2)c(=O)c1=O,0%,> 30 µM,–,–
CC(Nc1c(/C=C/c2ccc(C#N)cc2)c(=O)c1=O)C(C)(C)C (stereo not given),0%,2.94 µM,–,–
CC(=O)C(c1ccc(C(F)(F)F)cc1)c1c(NC(C)C(C)(C)C)c(=O)c1=O (stereo not given),0%,16.2 µM,–,–
CCC(C)(C)/N=c1/c(-c2cccc(OC)c2)c(O)c1=O,–,> 30 µM,–,Contracted
